Results taken from ChEMBL document CHEMBL4732078 (Eur J Med Chem, 2021).
Activity calls are given as the source filed them. No cut-off for these calls is given here.

Key:
[1] = biological target: RAF proto-oncogene serine/threonine-protein kinase (Homo sapiens, UniProt P04049, Y340D/Y341D); assay: Inhibition of human recombinant c-Raf Y340D/Y341D mutant (306 to end residues) using inactive MEK1 as substrate incubated for 40 mins in presence of [gamma33P-ATP] by radiometric scintillation counting analysis
Chain of RAF proto-oncogene serine/threonine-protein kinase (P04049 whole entry Y340D/Y341D, canonical isoform): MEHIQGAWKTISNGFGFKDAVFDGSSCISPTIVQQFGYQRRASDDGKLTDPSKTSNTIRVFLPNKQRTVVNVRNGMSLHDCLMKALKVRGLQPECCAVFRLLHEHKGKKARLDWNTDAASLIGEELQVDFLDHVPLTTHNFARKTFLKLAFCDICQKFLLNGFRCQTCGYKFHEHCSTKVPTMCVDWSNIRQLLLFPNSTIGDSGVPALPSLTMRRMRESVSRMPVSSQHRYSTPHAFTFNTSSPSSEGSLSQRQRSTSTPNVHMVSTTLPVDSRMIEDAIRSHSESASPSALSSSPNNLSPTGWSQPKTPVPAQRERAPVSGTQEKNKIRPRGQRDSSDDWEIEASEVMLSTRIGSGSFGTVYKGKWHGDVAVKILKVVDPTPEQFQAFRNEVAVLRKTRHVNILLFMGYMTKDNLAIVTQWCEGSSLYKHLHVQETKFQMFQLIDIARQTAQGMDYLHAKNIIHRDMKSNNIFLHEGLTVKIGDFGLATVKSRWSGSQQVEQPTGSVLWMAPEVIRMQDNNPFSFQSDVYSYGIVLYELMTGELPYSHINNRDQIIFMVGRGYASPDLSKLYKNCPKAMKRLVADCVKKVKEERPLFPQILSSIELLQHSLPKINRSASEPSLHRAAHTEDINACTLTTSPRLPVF

[2] = biological target: T1, Phosphatidylinositol 4,5-bisphosphate 3-kinase catalytic subunit alpha isoform (Homo sapiens, UniProt P42336); assay: Inhibition of PI3Kalpha (unknown origin) transfected in human Rh30 cells assessed as reduction in AKT phosphorylation at Ser473 at 14 nM by western blot analysis; type: cell-based
T1 sequence (P42336 whole entry, canonical isoform): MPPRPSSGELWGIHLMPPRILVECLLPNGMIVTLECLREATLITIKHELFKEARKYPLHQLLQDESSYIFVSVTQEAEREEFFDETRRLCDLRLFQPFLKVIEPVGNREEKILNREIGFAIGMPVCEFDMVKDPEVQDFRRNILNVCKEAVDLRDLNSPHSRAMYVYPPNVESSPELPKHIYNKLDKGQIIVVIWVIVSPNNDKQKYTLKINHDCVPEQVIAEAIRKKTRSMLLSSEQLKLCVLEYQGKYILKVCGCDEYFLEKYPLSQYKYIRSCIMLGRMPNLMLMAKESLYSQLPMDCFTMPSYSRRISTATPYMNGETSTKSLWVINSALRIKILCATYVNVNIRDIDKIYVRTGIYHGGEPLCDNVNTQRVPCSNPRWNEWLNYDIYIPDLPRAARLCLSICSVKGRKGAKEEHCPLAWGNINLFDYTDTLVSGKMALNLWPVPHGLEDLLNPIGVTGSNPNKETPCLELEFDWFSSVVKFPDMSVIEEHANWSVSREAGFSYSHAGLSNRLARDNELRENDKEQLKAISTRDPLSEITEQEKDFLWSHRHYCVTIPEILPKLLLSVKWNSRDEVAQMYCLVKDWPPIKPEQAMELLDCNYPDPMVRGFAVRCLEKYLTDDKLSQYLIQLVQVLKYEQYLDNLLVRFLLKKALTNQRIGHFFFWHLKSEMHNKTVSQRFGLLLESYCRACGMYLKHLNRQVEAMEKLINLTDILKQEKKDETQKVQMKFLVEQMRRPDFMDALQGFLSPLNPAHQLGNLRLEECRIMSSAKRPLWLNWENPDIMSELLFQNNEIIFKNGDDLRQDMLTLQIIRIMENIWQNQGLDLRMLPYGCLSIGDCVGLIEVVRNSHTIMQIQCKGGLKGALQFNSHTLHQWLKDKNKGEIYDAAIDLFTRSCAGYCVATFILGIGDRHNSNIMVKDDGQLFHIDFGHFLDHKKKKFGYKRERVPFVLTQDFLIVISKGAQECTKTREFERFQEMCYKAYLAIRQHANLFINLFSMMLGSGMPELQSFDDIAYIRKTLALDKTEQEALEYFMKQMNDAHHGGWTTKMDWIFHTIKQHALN
Procedure, shortened: (§1)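 Rh30 cells ectopically expressing membrane-anchored, N-terminally myristoylated, constitutively active p110α, β, γ or δ. Akt phosphorylation assessed by Western blot; lysates made in RIPA buffer, equal protein heated at 95 °C for 10 min in SDS loading buffer.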

[3] = biological target: T1, Phosphatidylinositol 4,5-bisphosphate 3-kinase catalytic subunit alpha isoform; assay: Inhibition of PI3Kalpha in human U87MG cells assessed as reduction in rhIGF1-stimulated AKT phosphorylation at Ser473 treated for 1 hr followed by incubation with IGF1 for 10 mins by western blot analysis; type: cell-based; details: U-87 MG, dose 0.01-1 µM, time 70.0 min
Procedure, shortened: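 U87MG or Rh30 cells held 24 h in serum-free medium, exposed to compound for 1 h, then stimulated with 50 ng/ml IGF-I for 10 min. Lysates blotted for Akt, pAkt T308 and pAkt S473.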

[4] = test system: BT-474; assay: Antiproliferative activity against human BT-474 cells assessed as reduction in cell viability after 72 hrs by sulforhodamine B assay; type: functional, cell-based; details: BT-474, 72 h
Procedure, shortened: (§2)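 SRB assay. Exponentially growing cells seeded at 3000–5000/well, compounds added serially diluted after 24 h, cultured 72 h. Cells fixed with 10% TCA, stained with SRB, dye dissolved in 10 mM Tris-HCl, absorbance read at 560 nm. Inhibition = (ODcontrol − ODtreated)/ODcontrol × 100%. IC50 is the mean of at least three independent tests.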

[5] = test system: MCF7; assay: Antiproliferative activity against human MCF7 cells assessed as reduction in cell viability after 72 hrs by sulforhodamine B assay; type: functional, cell-based; details: MCF7, 72 h; procedure, shortened: as §2
[6] = test system: HCC1954; assay: Antiproliferative activity against human HCC1954 cells assessed as reduction in cell viability after 72 hrs by sulforhodamine B assay; type: functional, cell-based; details: HCC1954, 72 h; procedure, shortened: as §2
[7] = test system: ZR-75-1; assay: Antiproliferative activity against human ZR-75-1 cells assessed as reduction in cell viability after 72 hrs by sulforhodamine B assay; type: functional, cell-based; details: ZR-75-1, 72 h; procedure, shortened: as §2
[8] = test system: SK-OV-3; assay: Antitumor activity against human SK-OV-3 cells xenografted in BALB/cA nude mouse assessed as tumor growth at 5 mg/kg, po administered once a day for 21 days and measured twice per week; type: functional; details: dose 5 mg/kg/day; time 21 day
Procedure, shortened: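 Female BALB/cA nude mice, 4–5 weeks old. SKOV-3 xenografts passaged once in vivo, then 1.5 mm³ fragments implanted s.c. in the right flank by trocar. At about 100 mm³ mice were randomized to vehicle or drug given orally once daily. Tumor size and body weight measured twice weekly; V = length × width²/2.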

[9] = Toxicity in BALB/cA nude mouse xenografted with human SK-OV-3 cells assessed as changes in body weight at 5 to 20 mg/kg, po administered once a day for 21 days and measured twice per week; type: organism-based; details: in vivo, 504 h, dose 5-20 mg/kg/day, time 21 day
Procedure, shortened: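 Female BALB/cA nude mice, 4–5 weeks old, received s.c. passaged SKOV-3 tumor fragments (1.5 mm³) in the right flank. At about 100 mm³ they were randomized to oral vehicle or compound once daily for 21 days. Body weight was measured individually twice per week.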

[10] = Metabolic stability in rat hepatocytes assessed as half life; type: ADME, cell-based, Hepatocyte
[11] = Metabolic stability in Beagle dog hepatocytes assessed as intrinsic clearance; type: ADME, cell-based, Canis lupus familiaris, Hepatocyte; details: read-out: CLH
[12] = Metabolic stability in rat hepatocytes assessed as intrinsic clearance; type: ADME, cell-based, Hepatocyte; details: read-out: CLH
[13] = Half life in rat at 10 mg/kg, po; type: ADME, organism-based; details: in vivo
Procedure, shortened: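 Male rats given 10 mg/kg p.o.; Cmax and terminal half-life taken from the plasma concentration–time profile.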

[14] = AUC (0 to infinity) in rat at 10 mg/kg, po; type: ADME, organism-based; set-up: route oral, time infinity, dose 10 mg/kg; details: in vivo
Procedure, shortened: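 Male rats dosed orally at 10 mg/kg; plasma exposure followed to give AUC0-∞ (i.v. arm at 5 mg/kg run alongside).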

[15] = Oral bioavailability in rat at 10 mg/kg; type: ADME, organism-based; details: in vivo
Procedure, shortened: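 Male rats were dosed orally at 10 mg/kg, with a parallel i.v. arm at 5 mg/kg. Plasma PK parameters were derived, including Cmax, Tmax, T1/2 and AUC0-∞, with oral bioavailability (F) reported against the i.v. arm.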

[16] = biological target: Phosphatidylinositol 4,5-bisphosphate 3-kinase catalytic subunit beta isoform (Homo sapiens) (UniProt P42338); assay: Inhibition of PI3Kbeta (unknown origin) transfected in human Rh30 cells assessed as reduction in AKT phosphorylation at Ser473 residue at 10XIC50 by western blot analysis; type: cell-based; procedure, shortened: as §1
Chain of Phosphatidylinositol 4,5-bisphosphate 3-kinase catalytic subunit beta isoform (Homo sapiens) (P42338 whole entry, looked up, canonical isoform): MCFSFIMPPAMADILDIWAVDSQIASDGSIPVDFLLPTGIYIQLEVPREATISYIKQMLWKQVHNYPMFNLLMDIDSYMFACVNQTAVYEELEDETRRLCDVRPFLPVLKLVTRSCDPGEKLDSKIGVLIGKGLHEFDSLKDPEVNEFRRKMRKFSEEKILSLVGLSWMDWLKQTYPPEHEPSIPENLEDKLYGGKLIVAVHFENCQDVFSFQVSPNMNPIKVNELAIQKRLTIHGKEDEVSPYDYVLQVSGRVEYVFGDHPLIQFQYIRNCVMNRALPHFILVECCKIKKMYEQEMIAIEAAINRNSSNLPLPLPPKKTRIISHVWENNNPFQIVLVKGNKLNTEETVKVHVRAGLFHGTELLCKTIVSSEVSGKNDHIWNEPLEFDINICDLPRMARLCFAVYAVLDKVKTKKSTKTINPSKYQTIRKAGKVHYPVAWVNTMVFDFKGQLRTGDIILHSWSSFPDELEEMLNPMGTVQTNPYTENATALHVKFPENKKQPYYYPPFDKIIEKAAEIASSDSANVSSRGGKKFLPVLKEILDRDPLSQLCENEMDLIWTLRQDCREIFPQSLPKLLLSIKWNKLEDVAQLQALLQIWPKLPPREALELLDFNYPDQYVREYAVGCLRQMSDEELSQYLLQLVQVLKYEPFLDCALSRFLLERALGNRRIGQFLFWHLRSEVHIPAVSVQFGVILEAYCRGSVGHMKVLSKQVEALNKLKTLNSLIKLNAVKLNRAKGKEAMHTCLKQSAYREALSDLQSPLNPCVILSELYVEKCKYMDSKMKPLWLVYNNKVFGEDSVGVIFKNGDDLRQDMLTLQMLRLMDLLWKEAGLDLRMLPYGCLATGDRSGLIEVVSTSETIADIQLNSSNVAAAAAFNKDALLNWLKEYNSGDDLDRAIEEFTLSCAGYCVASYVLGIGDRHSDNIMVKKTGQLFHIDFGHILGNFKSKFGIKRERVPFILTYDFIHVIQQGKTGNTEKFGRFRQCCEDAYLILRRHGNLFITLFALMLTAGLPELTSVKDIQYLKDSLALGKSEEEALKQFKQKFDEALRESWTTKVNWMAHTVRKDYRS

[17] = biological target: Phosphatidylinositol 4,5-bisphosphate 3-kinase catalytic subunit delta isoform (Homo sapiens) (UniProt O00329); assay: Inhibition of PI3Kdelta (unknown origin) transfected in human Rh30 cells assessed as reduction in AKT phosphorylation at Ser473 residue at 10XIC50 by western blot analysis; type: cell-based; procedure, shortened: as §1
Chain of Phosphatidylinositol 4,5-bisphosphate 3-kinase catalytic subunit delta isoform (Homo sapiens) (O00329 whole entry, canonical isoform): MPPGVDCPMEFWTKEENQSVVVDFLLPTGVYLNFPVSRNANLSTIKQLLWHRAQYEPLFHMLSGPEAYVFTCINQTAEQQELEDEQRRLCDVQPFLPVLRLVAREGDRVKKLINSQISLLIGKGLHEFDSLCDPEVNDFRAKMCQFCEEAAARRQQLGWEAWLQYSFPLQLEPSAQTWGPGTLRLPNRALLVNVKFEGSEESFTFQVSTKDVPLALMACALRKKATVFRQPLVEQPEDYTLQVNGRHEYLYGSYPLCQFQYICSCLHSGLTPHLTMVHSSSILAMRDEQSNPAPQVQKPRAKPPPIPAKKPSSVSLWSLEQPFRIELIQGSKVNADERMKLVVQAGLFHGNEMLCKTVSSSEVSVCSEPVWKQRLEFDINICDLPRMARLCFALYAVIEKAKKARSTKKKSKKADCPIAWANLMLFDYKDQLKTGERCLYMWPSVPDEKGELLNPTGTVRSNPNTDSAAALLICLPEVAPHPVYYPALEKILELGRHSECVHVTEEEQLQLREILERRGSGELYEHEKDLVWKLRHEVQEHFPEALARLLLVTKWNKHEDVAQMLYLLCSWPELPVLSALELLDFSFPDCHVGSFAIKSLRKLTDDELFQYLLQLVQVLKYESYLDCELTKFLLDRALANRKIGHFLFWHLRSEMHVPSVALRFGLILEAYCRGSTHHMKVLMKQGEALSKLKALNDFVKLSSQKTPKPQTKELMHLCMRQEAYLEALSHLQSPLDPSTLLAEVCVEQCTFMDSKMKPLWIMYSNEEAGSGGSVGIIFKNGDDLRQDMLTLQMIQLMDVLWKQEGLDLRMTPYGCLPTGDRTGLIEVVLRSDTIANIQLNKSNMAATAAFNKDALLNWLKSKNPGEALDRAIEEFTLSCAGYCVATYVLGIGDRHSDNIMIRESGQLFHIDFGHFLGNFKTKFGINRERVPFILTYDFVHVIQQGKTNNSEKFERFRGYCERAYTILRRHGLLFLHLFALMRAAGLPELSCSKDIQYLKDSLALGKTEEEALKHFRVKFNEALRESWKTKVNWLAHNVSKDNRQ

[18] = biological target: Serine/threonine-protein kinase mTOR (Homo sapiens, UniProt P42345); assay: Inhibition of human full length recombinant mTOR in presence of [gamma33P-ATP] by radiometric scintillation counting analysis
[19] = Toxicity in BALB/cA nude mouse xenografted with human SK-OV-3 cells assessed as blood glucose level at 5 to 20 mg/kg, po administered once a day for 18 days by glucose meter analysis; type: organism-based; details: in vivo, 432 h, dose 5-20 mg/kg/day, time 18 day
Procedure, shortened: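 Female BALB/cA nude mice, 4–5 weeks old, carried s.c. SKOV-3 xenograft fragments. They were dosed orally once daily for 18 days with vehicle or compound, then fasted 6 h and given glucose orally at 2 g/kg. Blood was sampled at set times up to 2 h, and glucose was measured with a blood glucose meter.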

[20] = biological target: CYP450 (isoform not stated) (Homo sapiens, UniProt P04798+P05177+P05181+P08684+P10632+P10635+P11509+P11712+P13584+P20813+P20815+P20853+P24462+P24903+P33260+P33261+P51589+P78329+P98187+Q02928+Q08477+Q16678+Q16696+Q5TCH4+Q6VVX0+Q7Z449+Q8TAV3+Q96SQ9+Q9HB55); assay: Inhibition of CYP450 (unknown origin); type: ADME, protein assay
[21] = biological target: PI3-kinase p110-delta/p85-alpha (Homo sapiens, UniProt O00329); assay: Inhibition of human PI3K p110delta/p85alpha using PIP2 as substrate in presence of ATP measured after 30 mins by HTRF assay
Chain of PI3-kinase p110-delta/p85-alpha (P27986 whole entry): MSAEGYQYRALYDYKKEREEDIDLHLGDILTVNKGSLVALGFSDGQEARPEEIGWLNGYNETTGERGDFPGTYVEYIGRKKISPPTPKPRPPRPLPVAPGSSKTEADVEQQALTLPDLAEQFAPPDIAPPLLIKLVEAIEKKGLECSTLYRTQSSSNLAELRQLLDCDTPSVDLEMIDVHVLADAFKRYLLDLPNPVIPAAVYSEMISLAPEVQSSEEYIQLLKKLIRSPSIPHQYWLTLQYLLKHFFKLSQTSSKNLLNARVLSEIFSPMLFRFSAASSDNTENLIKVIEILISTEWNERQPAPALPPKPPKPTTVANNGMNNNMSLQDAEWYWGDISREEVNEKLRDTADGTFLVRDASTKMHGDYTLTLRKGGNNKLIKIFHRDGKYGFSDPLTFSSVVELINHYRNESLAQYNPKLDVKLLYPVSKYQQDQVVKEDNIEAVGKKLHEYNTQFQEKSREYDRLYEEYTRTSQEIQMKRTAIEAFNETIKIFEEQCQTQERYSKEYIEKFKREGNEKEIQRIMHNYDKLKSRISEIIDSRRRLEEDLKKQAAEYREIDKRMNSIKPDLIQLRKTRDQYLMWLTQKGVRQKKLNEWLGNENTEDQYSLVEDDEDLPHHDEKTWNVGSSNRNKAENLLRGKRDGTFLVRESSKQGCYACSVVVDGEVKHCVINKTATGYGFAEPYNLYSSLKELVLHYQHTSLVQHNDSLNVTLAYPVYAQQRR
Chain of PI3-kinase p110-delta/p85-alpha (O00329 whole entry): as the sequence (O00329 whole entry, canonical isoform) above

[22] = Inhibition of human PI3K p110alpha H1047R mutant/p85alpha using PIP2 as substrate incubated for 30 mins in presence of ATP by HTRF assay

With COC(=O)Nc1cc(C(F)(F)F)c(-c2nc(N3CCOCC3)c3cc(CN4CCN(S(C)(=O)=O)CC4)cn3n2)cn1 [RISOVALISIB] the IC50 [1] was 1000 nM, the inhibition [2] was “Active” and the inhibition [3] was “Dose-dependent effect”. It also gave an IC50 [4] of under 1000 nM, an IC50 [5] of under 1000 nM and an IC50 [6] of under 1000 nM. The IC50 [7] was under 1000 nM, the Activity [8] was 67.4% and the Activity [9] was “Non-Toxic”. The half-life [10] was 2.46 h, the CLint scaled [11] was 39.5 mL/min/kg and the CLint scaled [12] was 16.9 mL/min/kg. It also gave a half-life [13] of 1.49 h, an AUC(0-inf) [14] of 2750 ng·h/mL and a bioavailability [15] of 36.9%. For the same compound, the inhibition [16] was “Active”, the inhibition [17] was “Active” and the IC50 [18] was over 10000 nM. The Activity [19] was “Non-Toxic”, the IC50 [20] was over 30000 nM and the IC50 [21] was 78.7 nM. It also gave an IC50 [22] of 8.4 nM.
